The values below come from ChEMBL document CHEMBL1124843, “Water-soluble renin inhibitors: design of a subnanomolar inhibitor with a prolonged duration of action” (J Med Chem, 1990).

Converted amounts (≈) assume the structure as drawn.

Data set [1] is described as follows: Log P value at the pH of 6.5. In kind it is physicochemical. To be noted: octanol/water, pH 6.5; read-out: LogD6.5. The gist of the method: (§1)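 Octanol/water partition. Inhibitor (0.3–0.5 mg) was dissolved in 1.00 mL octanol, and 200 μL was added to 5.00 mL buffer: 0.1 M PIPES pH 6.5 or 0.1 M HEPES pH 7.4. Samples were shaken 2 h and centrifuged, and both phases were diluted and quantified by HPLC. P was calculated from peak areas × dilution factors.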

Data set [2] is described as follows: Log P value at the pH of 7.4. In kind it is physicochemical. To be noted: octanol/water, pH 7.4; read-out: LogD7.4. Summed up: as §1
For data set [3], the target named is T1, Renin (Homo sapiens, UniProt P00797).
T1 sequence (P00797 whole entry): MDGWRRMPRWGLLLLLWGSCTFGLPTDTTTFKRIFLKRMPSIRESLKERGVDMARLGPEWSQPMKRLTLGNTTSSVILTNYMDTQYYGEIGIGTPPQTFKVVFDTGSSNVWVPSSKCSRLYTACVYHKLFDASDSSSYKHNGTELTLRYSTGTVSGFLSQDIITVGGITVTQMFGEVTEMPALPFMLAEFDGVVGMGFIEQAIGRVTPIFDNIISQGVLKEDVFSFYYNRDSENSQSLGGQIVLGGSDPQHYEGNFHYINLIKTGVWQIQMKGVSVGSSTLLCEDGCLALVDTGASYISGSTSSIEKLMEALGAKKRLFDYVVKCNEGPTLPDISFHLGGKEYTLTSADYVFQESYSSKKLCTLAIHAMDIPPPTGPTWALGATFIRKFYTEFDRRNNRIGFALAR
The data set is described as follows: Inhibitory activity against purified human renal renin at pH 6.5. The format is functional.

For data set [4], the target named is T1, Renin. In words: Inhibitory activity against human plasma renin at pH 7.4. The format is functional, cell-free.
The nature of data set [5]: Solubility at 37 degree C and pH of 7.4. In kind it is physicochemical. The note with it: pH 7.4; read-out: S.
The subject of data set [6] is Rattus norvegicus. In words: Excretion of radiolabeled [14C]-21 in rats when administered orally at the dose of 1.0 mg/kg. The format is ADME, organism-based. Set-up: dose 1 mg/kg, route oral. The note with it: in vivo, po. Summed up: (§2)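 Rats got [14C]-labelled inhibitor (label at oxazolidinone carbonyl), 1 mg/kg orally or intravenously. Urine and feces were collected over 72 h. Feces were homogenized in 70% aqueous ethanol and aliquots burned in a sample oxidizer. Total radioactivity was counted by liquid scintillation with internal-standard quench correction and expressed as % of dose. Mean ± SE, n = 2.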

Data set [7] can be described thus: Plasma level when given intraduodenally to anesthetized rats from portal sample at 30 min. The format is ADME, organism-based. To be noted: rat, read-out: Plasma level. Summed up: (§3)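 Anesthetized rats (n = 4) received unlabelled drug intraduodenally at 10 mg/kg. Portal and systemic blood were sampled at 10 and 30 min. Plasma drug levels were determined by a renin inhibition assay. Values are mean ± SE.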

Data set [8] in a line: % change in blood pressure when administarted intravenously. The format is ADME. To be noted: iv. The gist of the method:
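Anesthetized, salt-depleted cynomolgus monkeys, 0.1 mg/kg iv bolus (n = 5). Maximum % change in mean arterial pressure taken from the T = 0 baseline. […] Values are mean ± SE.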

Data set [9] is described as follows: Plasma level when given intraduodenally to anesthetized rats (systemic) at 10 min. The format is ADME, organism-based. The note with it: rat, read-out: Plasma level. Summed up: as §3
The subject of data set [10] is Rattus norvegicus. In words: metabolic profile radiolabeled [14C]-21 in rats when administered intravenously at the dose of 1.0 mg/kg. In kind it is ADME, organism-based. Set-up: dose 1 mg/kg, route intravenous. The note with it: in vivo, iv. The gist of the method: (§4)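 Rats were dosed orally or iv at 1 mg/kg with 14C-labelled drug. Urine and fecal samples were profiled by C-18 HPLC with a linear 15–50% aqueous acetonitrile gradient containing 0.1% TFA. Peaks were tentatively identified by retention time against reference standards, using 215 nm absorbance or radioactivity. Results are given as % of 14C dose, mean ± SE, n = 2.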

Data set [11] is described as follows: Plasma level when given intraduodenally to anesthetized rats (systemic) at 30 min. In kind it is ADME, organism-based. To be noted: rat, read-out: Plasma level. The gist of the method:
as §3

The subject of data set [12] is Rattus norvegicus. In words: metabolic profile radiolabeled [14C]-21 in rats when administered orally at the dose of 1.0 mg/kg. The format is ADME, organism-based. To be noted: in vivo, po. Set-up: dose 1 mg/kg, route oral. Summed up: as §4
The nature of data set [13]: Plasma level when given intraduodenally to anesthetized rats from portal sample at 10 min. In kind it is ADME, organism-based. To be noted: rat, read-out: Plasma level. Summed up: as §3
Data set [14] has as its system Rattus norvegicus. In words: Excretion of radiolabeled [14C]-21 in rats when administered intravenously at the dose of 1.0 mg/kg. More on the design: dose 1 mg/kg, route intravenous. The format is ADME, organism-based. To be noted: in vivo, iv. The gist of the method: as §2
The target of data set [15] is Renin (Macaca fascicularis). In words: Inhibitory activity against monkey plasma renin at pH 7.4.

As for `CCN1C[C@@H]([C@H](O)[C@H](CC2CCCCC2)NC(=O)[C@H](Cc2cnc[nH]2)NC(=O)[C@@H](CC(=O)N(C)CCO)Cc2ccccc2)OC1=O`, the results for the logD in data set [1] and in data set [2] were 1.74 and 1.94, respectively. The figures for the IC50 on Renin [3] and against Renin [4] were 0.85 nM and 2.5 nM, respectively. Besides, the solubility in data set [5] is 5.2 mM (≈ 3410 µg/mL).
The like results for `CCN1C[C@@H]([C@H](O)[C@H](CC2CCCCC2)NC(=O)[C@H](Cc2c[nH]cn2)NC(=O)[C@H](Cc2ccc(OC)cc2)NC(=O)C(C)C)OC1=O` were, in that order, 2.67, 2.85, 1.7 nM, 9.9 nM and 0.37 mM (≈ 242 µg/mL).
As to `CCN1C[C@@H]([C@H](O)[C@H](CC2CCCCC2)NC(=O)[C@H](Cc2c[nH]cn2)NC(=O)[C@H](Cc2ccc(OC)cc2)NC(=O)N(C)CCOCOCCOC)OC1=O`, the logD in data set [1] is 1.83; in data set [2], 2.03. The figures for the IC50 on Renin [3] and against Renin [4] were 1.7 nM and 14 nM, respectively.
For `CCN1C[C@@H]([C@H](O)[C@H](CC2CCCCC2)NC(=O)[C@H](Cc2cnc[nH]2)NC(=O)[C@H](Cc2ccc(OC)cc2)NC(=O)N2C[C@H](OCOCCOC)[C@H](OCOCCOC)C2)OC1=O`, in that order: 1.58, 1.67, 8.5 nM and 26 nM.
Regarding `CCN1C[C@@H]([C@H](O)[C@H](CC2CCCCC2)NC(=O)[C@H](Cc2cnc[nH]2)NC(=O)[C@H](Cc2ccc(OC)cc2)NC(=O)N2C[C@H](OCOC)[C@H](OCOC)C2)OC1=O`, the logD in [1] stood at 1.94; in [2] it was 2.06. For the same molecule, the IC50 was determined as 12 nM against Renin [3] and 59 nM against Renin [4].
Consider `CCN1C[C@@H]([C@H](O)[C@H](CC2CCCCC2)NC(=O)[C@H](Cc2c[nH]cn2)NC(=O)[C@H](Cc2ccc(OC)cc2)NC(=O)N2C[C@@H](O)[C@@H](O)C2)OC1=O`, for which the logD in data set [1] turned out to be 0.91; in data set [2] it was 1.22. Besides, the IC50 amounted to 6.9 nM at Renin [3] and 8.7 nM at Renin [4].
As for `CCN1C[C@@H]([C@H](O)[C@H](CC2CCCCC2)NC(=O)[C@H](Cc2cnc[nH]2)NC(=O)[C@@H](CC(=O)N(C)CCOCOC)Cc2ccccc2)OC1=O`, the logD is 2.28 in data set [1] and 2.49 in data set [2]. Moreover, the IC50 against Renin [3] was 0.49 nM; on Renin [4], 1.1 nM.
In the case of `CCN1C[C@@H]([C@H](O)[C@H](CC2CCCCC2)NC(=O)[C@H](Cc2cnc[nH]2)NC(=O)[C@@H](CC(=O)N2C[C@H](OCOC)[C@H](OCOC)C2)Cc2ccccc2)OC1=O`, the results for the logD in [1] and in [2] were 2.08 and 2.31, respectively. Moreover, the IC50 is 2.7 nM on Renin [3] and 11 nM against Renin [4]. The solubility in data set [5] was 4.5 mM (≈ 3470 µg/mL).
`CCN1C[C@@H]([C@H](O)[C@H](CC2CCCCC2)NC(=O)[C@H](Cc2cnc[nH]2)NC(=O)[C@H](Cc2ccc(OC)cc2)NC(=O)N(C)CC(O)CO)OC1=O` (stereo partly drawn): the logD in data set [1] stood at 1.2; in data set [2], 1.42. In addition, the IC50 on Renin [3] is 7.9 nM; at Renin [4], 46 nM.
On to `CCN1C[C@@H]([C@H](O)[C@H](CC2CCCCC2)NC(=O)[C@H](Cc2cnc[nH]2)NC(=O)[C@H](Cc2ccc(OC)cc2)NC(=O)N2CCOCC2)OC1=O`, for which the logD in data set [1] turned out to be 1.91; in [2], 2.11. Besides, the IC50 at Renin [3] was determined as 3.4 nM; against Renin [4] it was 9.6 nM. Moreover, the solubility in data set [5] was found to be 5.9 mM (≈ 4120 µg/mL).
For `CCN1C[C@@H]([C@H](O)[C@H](CC2CCCCC2)NC(=O)[C@H](Cc2c[nH]cn2)NC(=O)[C@H](Cc2ccc(OC)cc2)NC(=O)N(C)CCOCOC)OC1=O`, in that order: 2.08, 2.3, 4.6 nM, 27 nM and 2.1 mM (≈ 1530 µg/mL).
For the molecule `CCN1C[C@@H]([C@H](O)[C@H](CC2CCCCC2)NC(=O)[C@H](Cc2c[nH]cn2)NC(=O)[C@@H](CC(=O)N(C)CCOCOCCOC)Cc2ccccc2)OC1=O`, the Dose in the data set with Rattus norvegicus [6] was determined as 1.9%; in the data set with Rattus norvegicus [10], 35%; with Rattus norvegicus [12] it was 73%; in the data set with Rattus norvegicus [14], 8.5%. In addition, the figures for the concentration at 0.5 h in [7] and in [11] were 420 ng/mL and 2.5 ng/mL, respectively. Also, the logD in [1] was found to be 1.89; in data set [2], 2.21. In addition, the Change in [8] is 43%. The results for the concentration at 10 min in data set [9] and in [13] were 1.6 ng/mL and 360 ng/mL, respectively. In data set [5], the solubility came to 5.4 mM (≈ 4010 µg/mL).
In the case of `CCN1C[C@@H]([C@H](O)[C@H](CC2CCCCC2)NC(=O)[C@H](Cc2cnc[nH]2)NC(=O)[C@@H](CC(=O)N(C)CCOC)Cc2ccccc2)OC1=O`, the logD in data set [1] was determined as 2.29; in data set [2], 2.45. Further, the IC50 on Renin [3] came out at 0.59 nM; against Renin [4] it was 1.5 nM. Further, in [5], the solubility was 3.4 mM (≈ 2270 µg/mL).
On to `CC(C)C(=O)N[C@@H](Cc1ccccc1)C(=O)N[C@@H](Cc1cnc[nH]1)C(=O)N[C@@H](CC1CCCCC1)[C@@H](O)[C@@H](O)CN=[N+]=[N-]`, for which the Change in [8] was 18%. In addition, the solubility in data set [5] came out at 0.045 mM (≈ 26.9 µg/mL). The molecule further showed an IC50 in data set [15] of 0.29 nM.
For the molecule `CCN1C[C@@H]([C@H](O)[C@H](CC2CCCCC2)NC(=O)[C@H](Cc2cnc[nH]2)NC(=O)[C@@H](CC(=O)N2C[C@H](OCOCCOC)[C@H](OCOCCOC)C2)Cc2ccccc2)OC1=O`, the values for the logD in [1] and in data set [2] were 1.56 and 1.87, respectively. Further, the figures for the IC50 against Renin [3] and on Renin [4] were 1.6 nM and 7.3 nM, respectively. Besides, the solubility in data set [5] stood at 8.7 mM (≈ 7470 µg/mL).
In the case of `CCN1C[C@@H]([C@H](O)[C@H](CC2CCCCC2)NC(=O)[C@H](Cc2cnc[nH]2)NC(=O)[C@@H](CC(=O)N2CCOCC2)Cc2ccccc2)OC1=O`, the logD in data set [1] was found to be 1.9; in [2], 2.2. Further, the IC50 at Renin [3] came out at 0.99 nM; at Renin [4], 1.3 nM.

Usually IC50 stands for the concentration needed to halve the response being measured.
